Tests used:
Type in all cases: functional
[1] = system: Malme-3M; test: Growth inhibition of human MALME-3M cells at 10 uM after 48 hrs by SRB assay relative to control; conditions: read-out: GI
Summary of the method: (§1)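 Screened at the National Cancer Institute by the standard NCI protocol using the sulforhodamine B assay, which measures cellular protein. Single dose of 10 µM. Result is percent growth inhibition; values above 100% mean cell number fell below the initial population. Values are the average of duplicates.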

[2] = system: UACC-62; test: Growth inhibition of human UACC62 cells at 10 uM after 48 hrs by SRB assay relative to control; conditions: UACC-62, 48 h, read-out: GI
Summary of the method: (§2)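 NCI screen against its human cancer cell line panel by the standard NCI protocol, SRB protein stain. Single dose of 10 μM. Percent growth inhibition versus control; values above 100% mean the cell population fell below the starting number. Each value is the mean of duplicates.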

[3] = system: IGROV-1; test: Growth inhibition of human IGROV1 cells at 10 uM after 48 hrs by SRB assay relative to control; conditions: IGROV-1, 48 h, read-out: GI; summary of the method: as §1
[4] = system: NCI/ADR-RES; test: Growth inhibition of human NCI/ADR-RES cells at 10 uM after 48 hrs by SRB assay relative to control; conditions: read-out: GI; summary of the method: as §1
[5] = system: OVCAR-3; test: Growth inhibition of human OVCAR3 cells at 10 uM after 48 hrs by SRB assay relative to control; conditions: OVCAR-3, 48 h, read-out: GI; summary of the method: as §1
[6] = system: COLO 205; test: Growth inhibition of human COLO205 cells at 10 uM after 48 hrs by SRB assay relative to control; conditions: COLO 205, 48 h, read-out: GI; summary of the method: as §1
[7] = system: HOP-92; test: Growth inhibition of human HOP92 cells at 10 uM after 48 hrs by SRB assay relative to control; conditions: HOP-92, 48 h, read-out: GI; summary of the method: as §1
[8] = system: NCI-H23; test: Growth inhibition of human NCI-H23 cells at 10 uM after 48 hrs by SRB assay relative to control; conditions: NCI-H23, 48 h, read-out: GI; summary of the method: as §1
[9] = system: HCC 2998; test: Growth inhibition of human HCC2998 cells at 10 uM after 48 hrs by SRB assay relative to control; conditions: HCC 2998, 48 h, read-out: GI; summary of the method: as §1
[10] = system: DU-145; test: Growth inhibition of human DU145 cells at 10 uM after 48 hrs by SRB assay relative to control; conditions: DU-145, 48 h, read-out: GI; summary of the method: as §1
[11] = system: SF-539; test: Growth inhibition of human SF539 cells at 10 uM after 48 hrs by SRB assay relative to control; conditions: SF-539, 48 h, read-out: GI; summary of the method: as §1
[12] = system: SK-MEL-28; test: Growth inhibition of human SK-MEL-28 cells at 10 uM after 48 hrs by SRB assay relative to control; conditions: SK-MEL-28, 48 h, read-out: GI; summary of the method: as §1
[13] = system: CCRF-CEM; test: Growth inhibition of human CCRF-CEM cells at 10 uM after 48 hrs by SRB assay relative to control; conditions: read-out: GI; summary of the method: as §1
[14] = system: Hs-578T; test: Growth inhibition of human Hs 578T cells at 10 uM after 48 hrs by SRB assay relative to control; conditions: read-out: GI; summary of the method: as §1
[15] = system: CAKI-1; test: Growth inhibition of human Caki1 cells at 10 uM after 48 hrs by SRB assay relative to control; conditions: CAKI-1, 48 h, read-out: GI; summary of the method: as §1
[16] = system: OVCAR-4; test: Growth inhibition of human OVCAR4 cells at 10 uM after 48 hrs by SRB assay relative to control; conditions: OVCAR-4, 48 h, read-out: GI; summary of the method: as §1
[17] = system: SF-295; test: Growth inhibition of human SF295 cells at 10 uM after 48 hrs by SRB assay relative to control; conditions: SF-295, 48 h, read-out: GI; summary of the method: as §1
[18] = system: MCF7; test: Growth inhibition of human MCF7 cells at 10 uM after 48 hrs by SRB assay relative to control; conditions: MCF7, 48 h, read-out: GI; summary of the method: as §1
[19] = system: HL-60(TB); test: Growth inhibition of human HL-60(TB) cells at 10 uM after 48 hrs by SRB assay relative to control; conditions: HL-60, 48 h, read-out: GI
Summary of the method: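 Run at NCI under its standard single-dose protocol against a leukemia cell panel. Cells were exposed to 10 µM; growth was read by sulforhodamine B staining of cellular protein and expressed as % growth inhibition versus untreated control. Values above 100% mean the cell population fell below the starting count (cytocidal). Each value is the average of duplicates.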

[20] = system: SNB-19; test: Growth inhibition of human SNB19 cells at 10 uM after 48 hrs by SRB assay relative to control; conditions: SNB-19, 48 h, read-out: GI; summary of the method: as §2
[21] = system: RPMI-8226; test: Growth inhibition of human RPMI8226 cells at 10 uM after 48 hrs by SRB assay relative to control; conditions: RPMI-8226, 48 h, read-out: GI; summary of the method: as §1
[22] = system: SK-MEL-5; test: Growth inhibition of human SK-MEL-5 cells at 10 uM after 48 hrs by SRB assay relative to control; conditions: SK-MEL-5, 48 h, read-out: GI; summary of the method: as §1
[23] = system: SNB-75; test: Growth inhibition of human SNB75 cells at 10 uM after 48 hrs by SRB assay relative to control; conditions: SNB-75, 48 h, read-out: GI; summary of the method: as §2
[24] = system: U-251; test: Growth inhibition of human U251 cells at 10 uM after 48 hrs by SRB assay relative to control; conditions: U-251, 48 h, read-out: GI; summary of the method: as §2
[25] = system: HCT-116; test: Growth inhibition of human HCT116 cells at 10 uM after 48 hrs by SRB assay relative to control; conditions: HCT-116, 48 h, read-out: GI; summary of the method: as §1
[26] = system: HT-29; test: Growth inhibition of human HT-29 cells at 10 uM after 48 hrs by SRB assay relative to control; conditions: HT-29, 48 h, read-out: GI; summary of the method: as §1
[27] = system: UACC-257; test: Growth inhibition of human UACC257 cells at 10 uM after 48 hrs by SRB assay relative to control; conditions: UACC-257, 48 h, read-out: GI; summary of the method: as §2
[28] = system: UO-31; test: Growth inhibition of human UO31 cells at 10 uM after 48 hrs by SRB assay relative to control; conditions: UO-31, 48 h, read-out: GI; summary of the method: as §2
[29] = system: SN12C; test: Growth inhibition of human SN12C cells at 10 uM after 48 hrs by SRB assay relative to control; conditions: read-out: GI; summary of the method: as §1
[30] = system: MDA-MB-435; test: Growth inhibition of human MDA-MB-435 cells at 10 uM after 48 hrs by SRB assay relative to control; conditions: MDA-MB-435, 48 h, read-out: GI; summary of the method: as §1
[31] = system: NCI-H322M; test: Growth inhibition of human NCI-H322M cells at 10 uM after 48 hrs by SRB assay relative to control; conditions: read-out: GI; summary of the method: as §1
[32] = system: K562; test: Growth inhibition of human K562 cells at 10 uM after 48 hrs by SRB assay relative to control; conditions: K562, 48 h, read-out: GI; summary of the method: as §1
[33] = system: HOP-62; test: Growth inhibition of human HOP62 cells at 10 uM after 48 hrs by SRB assay relative to control; conditions: HOP-62, 48 h, read-out: GI; summary of the method: as §1

Row | Structure (SMILES) | inhibition of growth at 10 µM [1] | inhibition of growth at 10 µM [2] | inhibition of growth at 10 µM [3] | inhibition of growth at 10 µM [4] | inhibition of growth at 10 µM [5] | inhibition of growth at 10 µM [7] | inhibition of growth at 10 µM [8] | inhibition of growth at 10 µM [9] | inhibition of growth at 10 µM [10] | inhibition of growth at 10 µM [11] | inhibition of growth at 10 µM [12] | inhibition of growth at 10 µM [13] | inhibition of growth at 10 µM [14] | inhibition of growth at 10 µM [15] | inhibition of growth at 10 µM [16] | inhibition of growth at 10 µM [17] | inhibition of growth at 10 µM [18] | inhibition of growth at 10 µM [19] | inhibition of growth at 10 µM [20] | inhibition of growth at 10 µM [21] | also measured
1 | Cc1ccc(NC(=O)c2ccc(CN3CCN(C)CC3)cc2)cc1Nc1nccc(-c2cccnc2)n1 [IMATINIB] | -13.7% | 7.7% | -18.6% | -0.5% | -10.3% | 43.7% | 17.1% | -22% | 14.4% | 24.5% | -9.4% | 6.6% | 9.9% | -0.2% | -0.1% | 15.1% | 8.1% | -6.8% | -12.2% | 12.6% | inhibition of growth at 10 µM [6]: -1.1%; inhibition of growth at 10 µM [22]: 22.3%; inhibition of growth at 10 µM [23]: 0.6%; inhibition of growth at 10 µM [24]: 10.6%; inhibition of growth at 10 µM [25]: 18.6%; inhibition of growth at 10 µM [26]: 47.1%; inhibition of growth at 10 µM [27]: 2.8%; inhibition of growth at 10 µM [28]: 7.6%; inhibition of growth at 10 µM [29]: 6%; inhibition of growth at 10 µM [30]: 7.4%
2 | COc1ccccc1C(=O)Nc1cccc(-c2cc(=O)c3c(OC)c(OC)c(OC)cc3o2)c1 | 34.5% | 56.9% | 57.1% | 41.8% | 48.6% | 100% | 37.6% | 32.2% | 55.1% | 36.2% | 44% | 84% | 76.4% | 34.9% | 41% | 40.8% | 46.6% | 42.3% | 63.8% | 93.2% | inhibition of growth at 10 µM [31]: 56.4%; inhibition of growth at 10 µM [32]: 63.6%; inhibition of growth at 10 µM [22]: 75%; inhibition of growth at 10 µM [23]: 16.8%; inhibition of growth at 10 µM [24]: 61%; inhibition of growth at 10 µM [25]: 63.3%; inhibition of growth at 10 µM [26]: 75.4%; inhibition of growth at 10 µM [27]: 38.5%; inhibition of growth at 10 µM [33]: 42.2%; inhibition of growth at 10 µM [28]: 84.8%; inhibition of growth at 10 µM [29]: 59%; inhibition of growth at 10 µM [30]: 56.5%
3 | COc1cccc(C(=O)Nc2cccc(-c3cc(=O)c4c(OC)c(OC)c(OC)cc4o3)c2)c1 | 12.8% | 41.1% | 42.6% | 34.5% | 24.6% | 51.8% | 33.9% | 19.5% | 32.6% | 33.7% | 27% | 56.1% | 43.2% | 18.1% | 37.7% | 42.7% | 21.3% | 14.8% | 29.6% | 83.2% | inhibition of growth at 10 µM [31]: 27.1%; inhibition of growth at 10 µM [32]: 62%; inhibition of growth at 10 µM [22]: 39.4%; inhibition of growth at 10 µM [23]: 32.6%; inhibition of growth at 10 µM [24]: 36.2%; inhibition of growth at 10 µM [25]: 46.4%; inhibition of growth at 10 µM [26]: 53.6%; inhibition of growth at 10 µM [27]: 3.66%; inhibition of growth at 10 µM [33]: 30.2%; inhibition of growth at 10 µM [28]: 66.7%; inhibition of growth at 10 µM [29]: 38.7%; inhibition of growth at 10 µM [30]: 23.4%
